CHOP UPR activ – activators of apoptotic arm of unfolded protein response (CHOP); CHO-CHOP luciferase reporter, UPR activation, luminescence; percent of tunicamycin response over DMSO baseline; activation, % at 10 µM; 330,000 tested, 0.34% active; AID 449763;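 active means at 10 µM dose, activation of 40% or more, normalized to positive control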;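 further: 100% = tunicamycin at 10 µg/mL and 0% = DMSO alone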
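Dosing – one dose, 10 µM in 0.5% DMSO · System – CHO-CHOP cells, stable luciferase reporter of PERK-eIF2a-CHOP signalling · Input – 500 cells/well · Control set – tunicamycin 10 µg/mL final as positive, DMSO-only wells as negative · Timing – 6 h compound treatment, 37 °C · Measure – % activation vs tunicamycin · Technique – luminescence read with Steady-Glo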
XBP1 UPR activ – activators of adaptive arm of unfolded protein response (XBP1); 330,000 tested, 0.33% active; AID 463104; CHO-XBP1 luciferase reporter, IRE1-XBP1 UPR activation, luminescence; percent of tunicamycin response, DMSO as zero; activation, % at 20 µM;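 active means versus positive control, 20 µM dose yields 30% or more activation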;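 further: 100% = tunicamycin at 10 µg/mL and 0% = DMSO only wells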
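assay system = CHO-XBP1 luciferase reporter cells | amount = 1000 cells/well | buffer or medium = F12 plus 10% FBS | compound dosing = single point, 20 µM final compound, 1% DMSO | incubation = 16-18 h cell attachment at 37 °C, then 6 h compound exposure | detection = Steady-Glo luminescence read | controls = tunicamycin 10 µg/mL and vehicle-only wells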
Apaf1 inhib – blocks human Apaf-1 apoptosome activity | reconstituted apoptosome caspase-3 activity, DEVD-Rh110 fluorescence | 330,000 tested, 0.71% active | inhibition, % at 20 µM; active means inhibition of at least 40% at 20 µM;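 further: plate controls were DMSO wells for no effect and DEVD-CHO caspase inhibitor wells for full effect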
Target sequence (O14727 whole entry, looked up): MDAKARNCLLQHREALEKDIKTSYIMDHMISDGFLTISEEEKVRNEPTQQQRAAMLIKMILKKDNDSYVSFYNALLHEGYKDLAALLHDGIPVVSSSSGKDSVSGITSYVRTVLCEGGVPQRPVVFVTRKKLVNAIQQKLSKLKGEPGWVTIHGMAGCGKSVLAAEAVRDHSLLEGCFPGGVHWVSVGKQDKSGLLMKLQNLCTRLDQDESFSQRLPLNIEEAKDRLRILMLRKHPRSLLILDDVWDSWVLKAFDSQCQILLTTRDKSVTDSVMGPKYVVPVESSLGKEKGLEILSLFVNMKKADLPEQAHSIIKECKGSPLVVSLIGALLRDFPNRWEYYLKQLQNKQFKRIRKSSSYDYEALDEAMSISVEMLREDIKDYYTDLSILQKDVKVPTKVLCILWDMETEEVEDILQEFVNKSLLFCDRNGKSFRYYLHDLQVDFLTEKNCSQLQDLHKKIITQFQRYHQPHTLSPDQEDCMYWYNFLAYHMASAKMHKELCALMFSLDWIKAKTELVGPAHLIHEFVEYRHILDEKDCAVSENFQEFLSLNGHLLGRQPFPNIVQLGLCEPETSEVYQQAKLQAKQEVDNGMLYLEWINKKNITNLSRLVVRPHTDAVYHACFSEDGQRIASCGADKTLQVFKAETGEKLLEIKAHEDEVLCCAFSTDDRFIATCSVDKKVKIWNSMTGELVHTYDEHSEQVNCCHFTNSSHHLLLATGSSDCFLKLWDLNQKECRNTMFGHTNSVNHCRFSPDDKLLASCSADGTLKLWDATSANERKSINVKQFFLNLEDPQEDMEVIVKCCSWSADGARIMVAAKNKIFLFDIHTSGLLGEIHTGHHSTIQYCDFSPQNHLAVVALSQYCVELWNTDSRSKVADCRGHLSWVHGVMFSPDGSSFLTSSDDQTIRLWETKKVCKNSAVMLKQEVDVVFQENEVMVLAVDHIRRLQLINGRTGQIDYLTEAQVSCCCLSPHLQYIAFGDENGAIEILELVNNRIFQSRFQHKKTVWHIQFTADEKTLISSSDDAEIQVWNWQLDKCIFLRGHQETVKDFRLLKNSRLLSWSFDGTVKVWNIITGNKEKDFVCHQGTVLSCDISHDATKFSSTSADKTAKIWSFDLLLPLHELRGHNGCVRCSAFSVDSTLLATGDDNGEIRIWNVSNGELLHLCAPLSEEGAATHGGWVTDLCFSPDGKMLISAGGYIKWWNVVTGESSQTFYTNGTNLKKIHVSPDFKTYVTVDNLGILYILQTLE
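Assay system – apoptosome proteins · Medium – Hepes buffer, pH 7.5 · Also added – cytochrome c with DEVD-Rh110 · Timing – 30 min compound preincubation, 50 min activation, room temperature · Detection – Rh110 fluorescence, excitation 480 nm, emission 540 nm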
Mdm2 MdmX PPI – inhibitors of human Mdm2/MdmX interaction. O15151+Q00987. SaOS-2 split-luciferase Mdm2/MdmX complementation, luminescence. inhibition, % at 8 µM. 330,000 tested, 3% active. AID 485346;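 active means inhibition of at least 50% at 8 µM in the primary screen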
UBC13 inh – human UBC13 polyubiquitination inhibition. P61088. UBC13 polyubiquitin chain formation, TR-FRET. inhibition, % at 20 µM. 330,000 tested, 0.47% active. AID 485273; in the data active means inhibition above about 45%, passing the limit was not always enough
Mdm2 MdmX conf – human Mdm2/MdmX binding inhibition, confirmed; shares compounds with Mdm2 MdmX PPI; luminescent assay; inhibition, % at 8 µM; 10,000 tested, 55% active; in the data active means inhibition above about 40%
Full FLuc ctr – inhibits full-length luciferase, flagging false Mdm2/MdmX hits; shares compounds with Mdm2 MdmX PPI; SaOS-2 full-length luciferase counterscreen, luminescence; inhibition, % at 8 µM; 6,200 tested, 77% active;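 active means mean inhibition at 8 µM reaching about 37%, which flags the compound as non-specific, limit read from the data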;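 further: p53-null SaOS-2 cells with luciferase driven by a doxycycline-inducible promoter; compound on cells about two nights before reading with doxycycline added after day one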
Starred values were filed as active, the others as inactive; . = no result shown. An excerpt weighted towards active compounds, which were near 4.1% of everything screened.

SMILES	CHOP UPR activ	XBP1 UPR activ	Apaf1 inhib	Mdm2 MdmX PPI	UBC13 inh	Mdm2 MdmX conf	Full FLuc ctr
CN1Cc2cc(C(=O)c3ccccc3O)cnc2NC1=O	5	-2	-2	23	-5	.	.
NC(=O)CNc1n[nH]c(=S)[nH]c1=O	-3	1	-11	3	-9	.	.
Cc1cc(C)n(-c2nc3nonc3nc2Nc2cccc(C)c2C)n1	2	6	0	51*	-8	20	.
CCN1Cc2c(/C=C/c3ccccc3)nc3ccc(OC)cc3c2N(c2cccc(Cl)c2)C1	8	3	17	21	-14	.	.
O=S(=O)(c1cccc(F)c1)N1CCN(Cc2cc3c(cc2Br)OCCO3)CC1	4	0	7	9	6	.	.
CN(c1ncnc(N)c1[N+](=O)[O-])C1CCCCC1	-1	0	5	80*	11	82*	51*
O=S(=O)(c1ccc(F)c(F)c1)N1CCN(CCc2ccccc2)CC1	2	-3	7	3	-8	.	.
COC(=O)c1cc(OC)c(OC)cc1NC(=O)c1ccc(C)o1	0	3	-8	10	-1	.	.
COc1ccc([C@H]2CC(=O)C=C(c3c(OC)cccc3OC)C2)cc1	0	3	12	56*	-14	53*	51*
COc1cc(/C=C/C(=O)OCC(=O)NCc2ccco2)ccc1O	1	-1	0	54*	2	45*	83*
CC1CCCN(CCCNC(=O)c2ccc3c(c2)N(Cc2ccccc2F)C(=O)c2ccccc2S3(=O)=O)C1 (configuration not stated)	0	-1	14	64*	13	34	51*
CCOC(=O)C(=CNc1cc(C)nn1-c1ccc(Cl)cc1)C(=O)OCC	4	-2	9	20	-3	.	.
Nc1cc(=O)[nH]c(SCC(=O)NCCC2=CCCCC2)n1	1	-1	2	-1	1	.	.
Cc1ccc(-c2nn(-c3ccccc3)cc2/C=N/NC(=O)c2ccc(Br)o2)cc1	0	-6	4	83*	-14	14	.
N/C(=N\OC(=O)c1ccc(F)cc1)c1nonc1N	-1	-2	2	12	11	.	.
Cc1nn(-c2ccccc2)c(N2CCCC2)c1/C=N/NC(=O)c1cc2ccccc2cc1O	-1	-1	17	36	-3	.	.
CN(C)CCn1c(=O)n(C2CCCCC2)c(=O)c2c3c(sc21)CCCCC3	13	10	-13	59*	-3	45*	65*
Cn1ncc2c(N3CCN(c4ccc(Cl)c(Cl)c4)CC3)ncnc21	2	0	1	92*	20	74*	99*
O=C1OC(c2ccc(F)cc2)=C/C1=C\c1ccc([N+](=O)[O-])o1	6	3	7	74*	-71	26	.
CN(Cc1ccccc1)C(=O)CCn1c(=O)c2cccn2c2cccnc21	-2	0	13	-3	-2	.	.
CCN(CC)C(=O)c1sc(NC(=O)C(Sc2ccccc2)c2ccccc2)c(C(=O)OC(C)C)c1C (configuration not stated)	2	1	17	58*	-9	1	.
O=C(NCc1ccc(Cl)cc1)C1CCCCN1S(=O)(=O)c1ccccc1 (configuration not stated)	1	-3	19	4	6	.	.
COc1ccc(-c2ccc3c(c2)S(=O)(=O)c2cccc(C(=O)NCCOc4ccccc4)c2C3=O)cc1OC	13	4	-1	76*	-7	27	.
CC(O)[C@H]1CNC(=O)C(=O)N1CCc1cccc(F)c1 (some centres not stated)	-1	2	3	-4	-7	.	.
CC(C)(C)NC(=O)C(c1ccc(-c2ccccc2)cc1)N(C[C@H]1CC[C@@H]([C@@H]2CC[C@H](CO)O2)O1)C(=O)c1ccc(C(C)(C)C)cc1 (some centres not stated)	7	11	30	68*	.	0	.
SMILES	CHOP UPR activ	XBP1 UPR activ	Apaf1 inhib	Mdm2 MdmX PPI	UBC13 inh	Mdm2 MdmX conf	Full FLuc ctr
COc1ccc2nc(NC(=O)CS(=O)(=O)c3ccc(C)cc3)sc2c1	1	2	14	3	-7	.	.
Cc1c(C)c2ccc(OC(C)C(=O)NCCCN3CCOCC3)c(C)c2oc1=O (configuration not stated)	0	-2	2	27	3	.	.
CC(C)C(C)NC(=O)CN1C(=O)NC2(CCc3ccccc32)C1=O (configuration not stated)	-2	0	2	-19	1	.	.
Cc1cccc(N2CCN(C(=O)c3cc(S(=O)(=O)N4CCOCC4)cn3C)CC2)c1C	1	-3	2	28	0	.	.
O=C(CCc1ccccc1)NNC(=S)NC(=O)c1ccc(Cl)cc1	-1	2	3	29	-40	.	.
CCc1ccc(NC(=O)C2=CC(c3cccs3)=NS(=O)(=O)N2C)cc1	1	-3	12	72*	8	57*	44*
Cc1ccc(CNC(=O)c2ccc3c(=O)c(O)c(-c4ccc(C)cc4)[nH]c3c2)cc1	3	10	-11	58*	-15	55*	29
COc1ccc(NC(=O)c2sc3ncnc(N4CCN(c5ccccn5)CC4)c3c2C)cc1Cl	4	-3	13	57*	30	-5	.
CC(C)c1onc(C(=O)N2CCN(C(c3ccccc3)c3ccccc3)CC2)c1[N+](=O)[O-]	1	-3	8	74*	-2	94*	64*
CCn1cc2nc(SCC(=O)Nc3ccc(OC)c(OC)c3)n(Cc3ccc(OC)cc3)c(=O)c2n1	-1	-2	10	-17	2	.	.
Cc1ccc(-c2nc3ccccc3s2)cc1NC(=S)NC(=O)c1cccc2ccccc12	5	-2	-1	99*	-2	-6	.
COc1ccc(CNc2nc(-c3ccccc3)nn2C(=O)c2cccs2)cc1	2	-1	-18	-26	-1	.	.
O=C(Nc1cnn(C23CC4CC(CC(C4)C2)C3)c1)c1cnn2c(C(F)(F)F)cc(-c3ccco3)nc12	10	11	13	58*	-12	17	.
O=C1/C(=C/c2ccc(F)cc2)SC(=S)N1CC(=O)N1CCCCC1c1cccnc1 (configuration not stated)	-3	0	21	74*	-14	35	.
CCC(C)c1ccc(N(C(=O)c2ccco2)C(C(=O)NC2CCCC2)c2cccnc2)cc1 (configuration not stated)	3	0	20	8	-2	.	.
COc1cc2c(cc1OC)C(C)N(C(=O)Nc1cc(C)cc(C)c1)CC2 (configuration not stated)	-2	-1	9	45	6	.	.
O=C(CCS(=O)(=O)c1ccccc1)Nc1nc2c(s1)COc1ccccc1-2	1	-2	6	63*	6	10	.
Nc1ncc(Br)cc1S(=O)(=O)Nc1cc(C(F)(F)F)cc(C(F)(F)F)c1	-2	-2	17	79*	-21	38	56*
CC1CCCC(NC(=O)CSc2nnc(C(F)(F)F)n2C)C1C (configuration not stated)	-1	-1	-5	12	5	.	.
